Reference: ChEMBL document CHEMBL1821679, “Targeting the heat shock protein 90 dimer with dimeric inhibitors” (J Med Chem, 2011)
The source made the active and inactive calls. The rule behind the calls is not given here.

Experiments:
SK-BR-3 = assay: Antiproliferative activity against human SKBR3 cells after 72 hrs by MTS/PMS assay; type: functional, cell-based; settings: SK-BR-3, 72 h
Summary of the method: (§1)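 Cells grown in medium with non-essential amino acids, 2 mM L-glutamine, streptomycin, penicillin and 10% FBS at 37 °C, 5% CO2; seeded 2000/well, attached overnight. Test agent added over a concentration range in DMSO (1% final), 72 h exposure. Viable cells counted by MTS/PMS read-out against 1% DMSO wells as 100% proliferation. IC50 taken as mean ± SD of at least two separate experiments, each in triplicate.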

MCF7 = assay: Antiproliferative activity against human MCF7 cells after 72 hrs by MTS/PMS assay; type: functional, cell-based; settings: MCF7, 72 h; summary of the method: as §1
[1] = Antiproliferative activity against human PC3MM2 cells after 72 hrs by MTS/PMS assay; type: functional, cell-based; settings: PC3MM2, 72 h; summary of the method: as §1
A549 = assay: Antiproliferative activity against human A549 cells after 72 hrs by MTS/PMS assay; type: functional, cell-based; settings: A549, 72 h; summary of the method: as §1
HT-29 = assay: Antiproliferative activity against human HT-29 cells after 72 hrs by MTS/PMS assay; type: functional, cell-based; settings: HT-29, 72 h; summary of the method: as §1
[2] = biological target: T1, Heat shock protein HSP90 (Homo sapiens) (UniProt P07900+P08238); assay: Inhibition of Hsp90 in human MCF7 cells assessed as induction of Her2 degradation at 5 fold IC50 after 24 hrs by Western blot method; type: cell-based
Summary of the method: (§2)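 MCF-7 cells treated 24 h with compound in DMSO (1% final); geldanamycin 500 nM served as positive control and DMSO as vehicle control. Cells harvested in cold PBS and lysed 1 h on ice in RIPA with 1 mM PMSF, 2 mM orthovanadate and protease inhibitors. Lysates clarified 14,000g, 15 min, 4 °C. Protein (20 µg, BCA) resolved under reducing conditions and blotted on PVDF for Her2, Raf and Akt, with actin as loading control. Detection by HRP secondary antibody and chemiluminescence.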

[3] = biological target: T1, Heat shock protein HSP90 (Homo sapiens); assay: Inhibition of Hsp90 in human MCF7 cells assessed as induction of Her2 degradation at 0.5 fold IC50 after 24 hrs by Western blot method; type: cell-based; summary of the method: as §2
[4] = biological target: T1, Heat shock protein HSP90 (Homo sapiens); assay: Inhibition of Hsp90 in human MCF7 cells assessed as induction of Raf degradation at 5 fold IC50 after 24 hrs by Western blot method; type: cell-based; summary of the method: as §2
[5] = biological target: T1, Heat shock protein HSP90 (Homo sapiens); assay: Inhibition of Hsp90 in human MCF7 cells assessed as induction of Raf degradation at 0.5 fold IC50 after 24 hrs by Western blot method; type: cell-based; summary of the method: as §2
[6] = biological target: T1, Heat shock protein HSP90 (Homo sapiens); assay: Inhibition of Hsp90 in human MCF7 cells assessed as induction of Akt degradation at 5 fold IC50 after 24 hrs by Western blot method; type: cell-based; summary of the method: as §2
[7] = biological target: T1, Heat shock protein HSP90 (Homo sapiens); assay: Inhibition of Hsp90 in human MCF7 cells assessed as induction of Akt degradation at 0.5 fold IC50 after 24 hrs by Western blot method; type: cell-based; summary of the method: as §2

IC50 (SK-BR-3) [µM] | IC50 (MCF7) [µM] | IC50 (A549) [µM] | IC50 (HT-29) [µM] | inhibition [2] | inhibition [3] | inhibition [4] | inhibition [5] | inhibition [6] | inhibition [7] | SMILES | IC50 [1] [µM]
0.15 | 0.27 | 5.54 | 0.05 | Active | Active | Active | Active | Active | Active | Cc1c(OC2CCN(C)CC2)ccc2cc(NC(=O)CC/C=C/CCC(=O)Nc3cc4ccc(OC5CCN(C)CC5)c(C)c4oc3=O)c(=O)oc12 | 4.19
1.16 | 0.76 | 35.4 | 36.5 | Active | Active | Active | Active | Active | Active | COc1ccc(C(=O)Nc2cc3ccc(O[C@@H]4OC(C)(C)[C@H](OC)[C@@H](O)[C@H]4O)c(C)c3oc2=O)cc1-c1cc(C(=O)Nc2cc3ccc(O[C@@H]4OC(C)(C)[C@H](OC)[C@@H](O)[C@H]4O)c(C)c3oc2=O)ccc1OC | 36.7
0.91 | 0.88 | 0.21 | 0.27 | Active | Active | Active | Active | Active | Active | COc1ccc(C(=O)Nc2cc3ccc(O[C@@H]4OC(C)(C)[C@H](OC)[C@@H](O)[C@H]4O)c(OC)c3oc2=O)cc1-c1cc(C(=O)Nc2cc3ccc(O[C@@H]4OC(C)(C)[C@H](OC)[C@@H](O)[C@H]4O)c(OC)c3oc2=O)ccc1OC | 0.27
0.18 | 0.29 | 21.5 | 7.1 | Active | Active | Active | Active | Active | Active | Cc1c(OC2CCN(C)CC2)ccc2cc(NC(=O)C/C=C/CC(=O)Nc3cc4ccc(OC5CCN(C)CC5)c(C)c4oc3=O)c(=O)oc12 | 7.51
